Key:
Format in all cases: functional, cell-based, Homo sapiens
Calu-6 [1] = experiment: Cytotoxic activity was determined in vitro in Calu-6 cell line culture at pH 7.4
Summary of the method: (§1)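 Plated at 2×10^6 cells/plate. After one day, medium was replaced with pH 7.4 medium (2.2 g NaHCO3/L) and equilibrated under 5% CO2. Cells got 2 h at 37°C, in quadruplicate, of a 1:2 series 50–0.8 µg/mL (acetone ≤5%), then drug-free pH 7.4 medium for 24–96 h until controls were confluent. Fixed with 3% formaldehyde, stained with 1% crystal violet, A550. IC50 from dose–response curves; mean of four assays ± SD.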

SK-OV-3 [2] = experiment: Cytotoxic activity was determined in vitro in SK-OV-3 cell line culture at pH 6.8
Summary of the method: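 SK-OV-3 seeded at 1×10^6 cells/plate. Next day, placed in pH 6.8 medium (1.3 g NaHCO3/L, HCl-treated serum, 5% CO2). Given 2 h at 37°C, in quadruplicate, of 50–0.8 µg/mL (1:2; acetone ≤5%), then drug-free pH 7.4 medium until controls were confluent. Formaldehyde-fixed and crystal violet-stained, A550. IC50 from dose–response curves, mean of four assays ± SD.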

LXF-289 cell line [3] = experiment: Cytotoxic activity was determined in vitro in LXF-289 cell line culture at pH 7.4; summary of the method: as §1
Calu-6 [4] = experiment: Cytotoxic activity was determined in vitro in Calu-6 cell line culture at pH 6.8
Summary of the method: (§2)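 Seeded at 2×10^6 cells/plate. Next day, switched to pH 6.8 medium (1.3 g NaHCO3/L, serum acidified with 1 N HCl) and equilibrated in 5% CO2. Exposed for 2 h at 37°C in quadruplicate to 50–0.8 µg/mL (1:2 series; acetone ≤5%), then given drug-free pH 7.4 medium until controls were confluent. Read by formaldehyde fixation and crystal violet at 550 nm. IC50 from dose–response curves, mean of four assays ± SD.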

MCF7 [5] = experiment: Cytotoxic activity was determined in vitro in MCF-7 cell line culture at pH 7.4
Summary of the method: (§3)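 Using pH 7.4 medium (2.2 g NaHCO3/L) on cells plated a day earlier at 2×10^6/plate, with equilibration in 5% CO2. Compounds were applied for 2 h at 37°C in quadruplicate at 50–0.8 µg/mL (1:2; acetone ≤5%), followed by drug-free pH 7.4 medium until controls were confluent. Fixed and stained with crystal violet, dye eluted with ethanol/1% acetic acid, read at 550 nm. IC50 from curves, mean of four ± SD.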

MCF7 [6] = experiment: Cytotoxic activity was determined in vitro in MCF-7 cell line culture at pH 6.8
Summary of the method: (§4)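 Cells at 2×10^6/plate were moved the next day into pH 6.8 medium (1.3 g NaHCO3/L; serum given 1 N HCl; 30 min 5% CO2). Treated 2 h at 37°C, quadruplicate, 50–0.8 µg/mL in 1:2 steps (acetone ≤5%), then grown in drug-free pH 7.4 medium to control confluence. Crystal violet stain eluted with ethanol/1% acetic acid before A550. IC50 from curves, mean of four assays ± SD.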

KB [7] = experiment: Cytotoxic activity was determined in vitro in KB cell line culture at pH 6.8; summary of the method: as §4
SK-MEL-25 [8] = experiment: Cytotoxic activity was determined in vitro in SK-MEL-25 cell line culture at pH 7.4; summary of the method: as §1
SK-OV-3 [9] = experiment: Cytotoxic activity was determined in vitro in SK-OV-3 cell line culture at pH 7.4
Summary of the method: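 With 1×10^6 cells/plate seeded, medium was changed the next day to pH 7.4 (2.2 g NaHCO3/L) under 5% CO2. Cells were exposed 2 h at 37°C in quadruplicate to a 1:2 series of 50–0.8 µg/mL (acetone ≤5%), then given drug-free pH 7.4 medium until controls were confluent. Crystal violet read at 550 nm after formaldehyde fixation. IC50 from curves; mean of four assays ± SD.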

LXF-289 cell line [10] = experiment: Cytotoxic activity was determined in vitro in LXF-289 cell line culture at pH 6.8; summary of the method: as §2
KB [11] = experiment: Cytotoxic activity was determined in vitro in KB cell line culture at pH 7.4; summary of the method: as §3
SK-MEL-25 [12] = experiment: Cytotoxic activity was determined in vitro in SK-MEL-25 cell line culture at pH 6.8; summary of the method: as §2

Substance	IC50 (Calu-6 [1]) [µM]	IC50 (SK-OV-3 [2]) [µM]	IC50 (LXF-289 cell line [3]) [µM]	IC50 (Calu-6 [4]) [µM]	IC50 (MCF7 [5]) [µM]	IC50 (MCF7 [6]) [µM]	IC50 (KB [7]) [µM]	IC50 (SK-MEL-25 [8]) [µM]	IC50 (SK-OV-3 [9]) [µM]	IC50 (LXF-289 cell line [10]) [µM]	IC50 (KB [11]) [µM]	IC50 (SK-MEL-25 [12]) [µM]
2,6-dimethoxy-1,3,5,7-tetrathia-4-platinaspiro[3.3]heptane	21	26	102	11	19	7	20	80	47	39	49	14
2,6-dipropoxy-1,3,5,7-tetrathia-4-platinaspiro[3.3]heptane	21	45	49	7	9	4	12	21	50	37	38	10
CISPLATIN	25	64	83	16	160	108	55	90	90	113	52	78
